{"data": "Results from different studies", "target": "Serine/threonine-protein kinase PAK 4 (PAK4, Homo sapiens, UniProt O96013)", "note": "Compare with care: the assays were run in different laboratories."}
{"Compound": "COc1cc(Nc2ncc(F)c(Nc3ccc4c(n3)NC(=O)C(C)(C)O4)n2)cc(OC)c1OC", "observed": "binding", "method": "competition with immobilised ligand", "tested at": "10 µM", "endpoint": "inhibition", "result": "97%"}
{"Compound": "Cn1cc(-c2cccc(N3CCc4c(sc5c4CC(C)(C)C5)C3=O)c2CO)cc(Nc2ccncn2)c1=O", "observed": "enzyme activity", "action": "inhibitor", "tested at": "1 µM", "endpoint": "inhibition", "result": "-6%"}
{"Compound": "Nc1ncc(-c2nc(N3CCOCC3)nc(N3CCOCC3)n2)c(C(F)F)n1", "observed": "binding", "method": "competition with immobilised ligand", "tested at": "10 µM", "endpoint": "remaining binding", "result": "58%"}
{"Compound": "Cc1nn(C)cc1-c1nc2c(N3CCN(Cc4ccc(Cl)cc4)CC3)c(Cl)cnc2[nH]1", "observed": "binding", "method": "competition with immobilised ligand", "tested at": "1 µM", "endpoint": "remaining binding", "result": "100%"}
{"Compound": "O=c1[nH]c2ccccc2n1C1CCN(Cc2ccc(-c3[nH]c4cc5ncnc5cc4nc3-c3ccccc3)cc2)CC1", "observed": "cell-free assay", "tested at": "0.5 µM", "endpoint": "remaining signal", "result": "102%"}
{"Compound": "Cc1n[nH]c2ccc(-c3cncc(OC[C@@H](N)Cc4c[nH]c5ccccc45)c3)cc12", "observed": "enzyme activity", "action": "inhibitor", "tested at": "1 µM", "endpoint": "inhibition", "result": "26%"}
{"Compound": "C#Cc1n[nH]c2c(-c3cn(C(C)c4ccccn4)c(=O)[nH]c3=O)cc(F)cc12 (stereo not drawn)", "observed": "enzyme activity", "action": "inhibitor", "tested at": "1 µM", "endpoint": "inhibition", "result": "-6%"}
{"Compound": "Cn1cc(-c2cc(F)cc(N3CCn4c(cc5c4CCCC5)C3=O)c2CO)cc(Nc2ccc(N3CCN(C4COC4)CC3)cn2)c1=O", "observed": "enzyme activity", "action": "inhibitor", "tested at": "0.1 µM", "endpoint": "inhibition", "result": "1%"}
{"Compound": "Cn1cncc1[C@@](O)(COc1ccc(C#N)cc1-c1ccc(OC(F)(F)F)cc1)c1ccc(C#N)cc1", "observed": "cell-free assay", "method": "competition with immobilised ligand", "tested at": "1 µM", "endpoint": "remaining binding", "result": "100%"}
{"Compound": "C#Cc1n[nH]c2c(-c3cn([C@@H](C)c4ccccc4)c(=O)[nH]c3=O)cc(F)cc12", "observed": "enzyme activity", "action": "inhibitor", "tested at": "0.1 µM", "endpoint": "inhibition", "result": "0.6%"}
{"Compound": "N#CC1(c2ccccn2)CCN(Cc2cc(C(=O)O)c(=O)n3ccccc23)CC1", "observed": "cell-free assay", "method": "competition with immobilised ligand", "tested at": "1 µM", "endpoint": "remaining binding", "result": "100%"}
{"Compound": "COc1ncccc1-c1cnn2ccc(N3CCN(C(=O)OC(C)C)CC3)nc12", "observed": "binding", "method": "competition with immobilised ligand", "tested at": "1 µM", "endpoint": "remaining binding", "result": "62%"}
